Data reported in ChEMBL document CHEMBL4346661, “Design, synthesis and evaluation of novel diaryl-1,5-diazoles derivatives bearing morpholine as potent dual COX-2/5-LOX inhibitors and antitumor agents” (Eur J Med Chem, 2019).
Calls of active or inactive are those of the source. The rule behind the calls is not given here.

How the values were obtained:
B16-F10 [1] = experiment: Antiproliferative activity against mouse B16F10 cells incubated for 48 hrs by MTT assay; format: functional, cell-based; conditions: B16-F10, 48 h
Procedure, shortened: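 MTT assay on F10 (murine melanoma), HeLa, A549, MCF-7 and 293T (human renal epithelium) cells. IC50 given as mean ± SD of three independent experiments.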

B16-F10 [2] = experiment: Induction of apoptosis in mouse B16F10 cells assessed as necrosis cells at 6.25 uM incubated for 48 hrs by Annexin-V-FITC/propidium iodide staining-based flow cytometric analysis (reference value: 0.186%); format: functional
Procedure, shortened: (§1)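 F10 cells were exposed to 0, 3.125, 6.25, 12.5 or 25 µM for 48 h. Cells were stained with Annexin V/PI and read by flow cytometry. Data are mean ± SD of three independent experiments.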

[3] = Metabolic stability in mouse B16F10 cells implanted in nude mouse plasma assessed as peak time at 40 mg/kg, ip measured after 24 to 48 hrs by HPLC analysis; format: ADME, organism-based; conditions: in vivo
Procedure, shortened: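 Tumor-bearing nude mice dosed intraperitoneally. Blood was taken from the eye 24 h later and centrifuged to plasma. The plasma was extracted with ethyl acetate and analysed by HPLC for compound peak retention time.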

B16-F10 [4] = experiment: Induction of cell cycle arrest in mouse B16F10 cells assessed as cell accumulation at G1 phase at 3.125 uM incubated for 48 hrs by propidium iodide staining-based flow cytometric analysis (reference value: 59.73%); format: functional
B16-F10 [5] = experiment: Induction of apoptosis in mouse B16F10 cells assessed as late apoptosis cells at 6.25 uM incubated for 48 hrs in presence of apoptosis inhibitor z-VAD-fmk by Annexin-V-FITC/propidium iodide staining-based flow cytometric analysis (reference value: 3.13%); format: functional
B16-F10 [6] = experiment: Induction of apoptosis in mouse B16F10 cells assessed as viable cells at 6.25 uM incubated for 48 hrs by Annexin-V-FITC/propidium iodide staining-based flow cytometric analysis (reference value: 94%); format: functional; conditions: B16-F10, 48 h, read-out: Activity; procedure, shortened: as §1
B16-F10 [7] = experiment: Induction of cell cycle arrest in mouse B16F10 cells assessed as increase in cell accumulation at G2 phase at incubated for 48 hrs by propidium iodide staining-based flow cytometric analysis; format: functional
B16-F10 [8] = experiment: Induction of apoptosis in mouse B16F10 cells assessed as viable cells at 12.5 uM incubated for 48 hrs by Annexin-V-FITC/propidium iodide staining-based flow cytometric analysis (reference value: 94%); format: functional; conditions: B16-F10, 48 h, read-out: Activity; procedure, shortened: as §1
B16-F10 [9] = experiment: Induction of apoptosis in mouse B16F10 cells assessed as viable cells at 12.5 uM incubated for 48 hrs in presence of apoptosis inhibitor z-VAD-fmk by Annexin-V-FITC/propidium iodide staining-based flow cytometric analysis (reference value: 92.5%); format: functional; conditions: B16-F10, 48 h, read-out: Activity
B16-F10 [10] = experiment: Induction of apoptosis in mouse B16F10 cells assessed as late apoptosis cells at 25 uM incubated for 48 hrs by Annexin-V-FITC/propidium iodide staining-based flow cytometric analysis (reference value: 2.88%); format: functional; procedure, shortened: as §1
B16-F10 [11] = experiment: Antitumor activity against mouse B16F10 cells implanted in nude mouse assessed as reduction in tumor size at 20 mg/kg, ip administered once per 2 days for 14 days by caliper method; format: functional
Procedure, shortened: (§2)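 Nude mice were given 5×10^6 F10 cells subcutaneously in the right flank. At about 100 mm3, 24 mice were randomized into four groups of vehicle or compound. Dosing was intraperitoneal every two days for two weeks. Tumor volume was recorded every other day. Tumors were excised and weighed after the last treatment, and body weight was monitored.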

B16-F10 [12] = experiment: Induction of cell cycle arrest in mouse B16F10 cells assessed as cell accumulation at G2 phase at 12.5 uM incubated for 48 hrs by propidium iodide staining-based flow cytometric analysis (reference value: 22.43%); format: functional
[13] = Inhibition of 5-LOX assessed as calcium ionophore A23187-stimulated LTB4 production preincubated for 30 mins followed by calcium ionophore A23187 addition and measured after 30 mins by ELISA
B16-F10 [14] = experiment: Induction of apoptosis in mouse B16F10 cells assessed as early apoptosis cells at 6.25 uM incubated for 48 hrs in presence of apoptosis inhibitor z-VAD-fmk by Annexin-V-FITC/propidium iodide staining-based flow cytometric analysis (reference value: 3.83%); format: functional
B16-F10 [15] = experiment: Induction of apoptosis in mouse B16F10 cells assessed as necrosis cells at 25 uM incubated for 48 hrs in presence of apoptosis inhibitor z-VAD-fmk by Annexin-V-FITC/propidium iodide staining-based flow cytometric analysis (reference value: 0.558%); format: functional
B16-F10 [16] = experiment: Induction of apoptosis in mouse B16F10 cells assessed as late apoptosis cells at 25 uM incubated for 48 hrs in presence of apoptosis inhibitor z-VAD-fmk by Annexin-V-FITC/propidium iodide staining-based flow cytometric analysis (reference value: 3.13%); format: functional
B16-F10 [17] = experiment: Induction of apoptosis in mouse B16F10 cells assessed as early apoptosis cells at 6.25 uM incubated for 48 hrs by Annexin-V-FITC/propidium iodide staining-based flow cytometric analysis (reference value: 2.93%); format: functional; procedure, shortened: as §1
B16-F10 [18] = experiment: Inhibition of LPS-induced PGE2 production in mouse B16F10 cells at 6.25 uM incubated for 24 hrs by enzyme immunoassay; format: functional, cell-based
Procedure, shortened: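 F10 cells treated for 24 h alongside LPS (1 µg/ml), test agent at 6.25 µM. Supernatant collected by centrifugation and PGE2 measured with a PGE2 enzyme immunoassay (ELISA) kit. Mean ± SD of three independent experiments.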

B16-F10 [19] = experiment: Induction of cell cycle arrest in mouse B16F10 cells assessed as cell accumulation at G1 phase at 6.25 uM incubated for 48 hrs by propidium iodide staining-based flow cytometric analysis (reference value: 59.73%); format: functional
B16-F10 [20] = experiment: Induction of cell cycle arrest in mouse B16F10 cells assessed as cell accumulation at S phase at 3.125 uM incubated for 48 hrs by propidium iodide staining-based flow cytometric analysis (reference value: 14.16%); format: functional
B16-F10 [21] = experiment: Induction of apoptosis in mouse B16F10 cells assessed as viable cells at 25 uM incubated for 48 hrs by Annexin-V-FITC/propidium iodide staining-based flow cytometric analysis (reference value: 94%); format: functional; conditions: B16-F10, 48 h, read-out: Activity; procedure, shortened: as §1
[22] = Toxicity in mouse B16F10 cells implanted in nude mouse assessed as change in body weight at 20 to 40 mg/kg, ip administered once per 2 days for 14 days; format: organism-based; conditions: in vivo
Procedure, shortened: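 Nude mice carried subcutaneous right-flank xenografts of 5×10^6 F10 cells. At about 100 mm3 tumor size they were randomized into groups of six (twenty-four mice, four groups): vehicle or 20 or 40 mg/kg, given intraperitoneally once every two days for two weeks. Body weight was tracked during treatment.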

B16-F10 [23] = experiment: Induction of apoptosis in mouse B16F10 cells assessed as viable cells at 25 uM incubated for 48 hrs in presence of apoptosis inhibitor z-VAD-fmk by Annexin-V-FITC/propidium iodide staining-based flow cytometric analysis (reference value: 92.5%); format: functional; conditions: B16-F10, 48 h, read-out: Activity
B16-F10 [24] = experiment: Induction of cell cycle arrest in mouse B16F10 cells assessed as cell accumulation at G1 phase at 12.5 uM incubated for 48 hrs by propidium iodide staining-based flow cytometric analysis (reference value: 59.73%); format: functional
B16-F10 [25] = experiment: Induction of cell cycle arrest in mouse B16F10 cells assessed as cell accumulation at S phase at 6.25 uM incubated for 48 hrs by propidium iodide staining-based flow cytometric analysis (reference value: 14.16%); format: functional
B16-F10 [26] = experiment: Antitumor activity against mouse B16F10 cells implanted in nude mouse assessed as decrease in tumor weight at 20 mg/kg, ip administered once per 2 days for 14 days by caliper method relative to control; format: functional, organism-based; procedure, shortened: as §2

NS(=O)(=O)c1ccc(-n2nc(C(=O)NCCCN3CCOCC3)cc2-c2ccc(C(F)(F)F)cc2)cc1
IC50 (B16-F10 [1]): 6.43 µM | Activity (B16-F10 [2]): 0.366% | Retention_time [3]: 39.95 min | Activity (B16-F10 [4]): 55.36% | Activity (B16-F10 [5]): 5.34% | viability at 6.25 µM (B16-F10 [6]): 77.2% | Activity (B16-F10 [7]): Dose-dependent effect | viability at 12.5 µM (B16-F10 [8]): 73.7% | viability at 12.5 µM (B16-F10 [9]): 84% | Activity (B16-F10 [10]): 6.11% | Activity (B16-F10 [11]): 1076.58 mm3 | Activity (B16-F10 [12]): 30.41% | IC50 [13]: 680 nM | Activity (B16-F10 [14]): 5.74% | Activity (B16-F10 [15]): 0.845% | Activity (B16-F10 [16]): 9.1% | Activity (B16-F10 [17]): 14.5% | inhibition (B16-F10 [18]): Active | Activity (B16-F10 [19]): 50.07% | Activity (B16-F10 [20]): 11.16% | viability at 25 µM (B16-F10 [21]): 51.8% | Activity [22]: Non-Toxic | viability at 25 µM (B16-F10 [23]): 78.8% | Activity (B16-F10 [24]): 49.08% | Activity (B16-F10 [25]): 15.23% | Activity (B16-F10 [26]): Active
